Measurements published in ChEMBL document CHEMBL1147665, “Design, synthesis, and biological evaluation of 4-alkyliden-beta lactams: new products with promising antibiotic activity against resistant bacteria” (J Med Chem, 2006).
In brackets after ≈: the same amount, converted by molar mass.

How the values were obtained:
Streptococcus pyogenes = experiment: Antibacterial activity against Streptococcus pyogenes; assay type: functional
Summary of the method: (§1)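 Broth microdilution MIC per CLSI guidelines in Mueller-Hinton broth: serial 2-fold dilutions, inoculum 5 × 10⁵ CFU/mL in equal volume, 35 °C for 16-20 h. MIC = lowest concentration with no visible turbidity. Recent clinical isolates (43 total, Gram-positive and Gram-negative); values given as MIC ranges, MIC₅₀ and MIC₉₀ per species.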

Streptococcus pneumoniae = experiment: Antibacterial activity against Streptococcus pneumoniae; assay type: functional; summary of the method: as §1
Enterococcus = experiment: Antibacterial activity against Enterococcus spp; assay type: functional; summary of the method: as §1
Staphylococcus aureus [1] = experiment: Antibacterial activity against methicillin-resistant Staphylococcus aureus; assay type: functional
Summary of the method: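 Clinical isolates (3 MRSA in a 43-strain panel). Broth microdilution per CLSI, serial 2-fold dilutions in Mueller-Hinton broth, inoculum 5 × 10⁵ CFU/mL, 35 °C for 16-20 h. MIC = lowest concentration with no visible turbidity; reported as MIC range, MIC₅₀ and MIC₉₀ across isolates.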

Staphylococcus aureus [2] = experiment: Antibacterial activity against methicillin-susceptible Staphylococcus aureus; assay type: functional; summary of the method: as §1
[3] = test system: Staphylococcus epidermidis; experiment: Antibacterial activity against Staphylococcus epidermidis; assay type: functional; summary of the method: as §1
Haemophilus influenzae = experiment: Antibacterial activity against Haemophilus influenzae; assay type: functional; summary of the method: as §1
[4] = Viability of human TPC1 cell line at 128 uM after 3 hrs; assay type: cell-based; settings: TPC1 cells, read-out: Activity
Summary of the method: (§2)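 Human TPC1 cells seeded at 40 000/well in supplemented DMEM, grown overnight at 37 °C, 5% CO₂. Fresh medium with compound (0-128 µM, 2-fold steps), six parallel wells per concentration and controls, exposed 3, 6 or 21 h. MTT (5 mg/mL stock diluted 1:15 in medium) for 3 h, acidified 2-propanol solubilization, OD 600 nm; viability relative to control.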

[5] = Viability of human TPC1 cell line at 8 uM after 21 hrs; assay type: cell-based; settings: TPC1 cells, read-out: Activity; summary of the method: as §2
[6] = Viability of human TPC1 cell line at 128 uM after 21 hrs; assay type: cell-based; settings: TPC1 cells, read-out: Activity; summary of the method: as §2
[7] = Viability of human TPC1 cell line at 32 uM after 21 hrs; assay type: cell-based; settings: TPC1 cells, read-out: Activity; summary of the method: as §2

O=C(/C=C1\NC(=O)[C@@H]1Cl)OCc1ccccc1
MIC50 (Streptococcus pyogenes): 32 µg/mL (≈ 127 µM)
MIC90 (Streptococcus pyogenes): 128 µg/mL (≈ 509 µM)
MIC50 (Streptococcus pneumoniae): 128 µg/mL (≈ 509 µM)
MIC90 (Streptococcus pneumoniae): 128 µg/mL (≈ 509 µM)
MIC50 (Enterococcus): 16 µg/mL (≈ 63.6 µM)
MIC90 (Enterococcus): 16 µg/mL (≈ 63.6 µM)
MIC50 (Staphylococcus aureus [1]): 16 µg/mL (≈ 63.6 µM)
MIC90 (Staphylococcus aureus [1]): 32 µg/mL (≈ 127 µM)
MIC50 (Staphylococcus aureus [2]): 8 µg/mL (≈ 31.8 µM)
MIC90 (Staphylococcus aureus [2]): 16 µg/mL (≈ 63.6 µM)
MIC50 [3]: 8 µg/mL (≈ 31.8 µM)
MIC90 [3]: 32 µg/mL (≈ 127 µM)
MIC50 (Haemophilus influenzae): 1 µg/mL (≈ 3.97 µM)
MIC90 (Haemophilus influenzae): 2 µg/mL (≈ 7.95 µM)
viability at 3 h, 128 µM [4]: 48%
viability at 21 h, 8 µM [5]: 81%
viability at 21 h, 128 µM [6]: 23%

COc1cc(C(=O)O[C@H](C)[C@H]2C(=O)N/C2=C\C(=O)OCc2ccccc2)cc(OC)c1O
MIC50 (Streptococcus pyogenes): 128 µg/mL (≈ 290 µM)
MIC90 (Streptococcus pyogenes): 128 µg/mL (≈ 290 µM)
MIC50 (Streptococcus pneumoniae): 128 µg/mL (≈ 290 µM)
MIC90 (Streptococcus pneumoniae): 128 µg/mL (≈ 290 µM)
MIC50 (Enterococcus): 128 µg/mL (≈ 290 µM)
MIC90 (Enterococcus): > 128 µg/mL
MIC50 (Staphylococcus aureus [1]): 32 µg/mL (≈ 72.5 µM)
MIC90 (Staphylococcus aureus [1]): 64 µg/mL (≈ 145 µM)
MIC50 (Staphylococcus aureus [2]): 16 µg/mL (≈ 36.2 µM)
MIC90 (Staphylococcus aureus [2]): 128 µg/mL (≈ 290 µM)
MIC50 [3]: 2 µg/mL (≈ 4.53 µM)
MIC90 [3]: 64 µg/mL (≈ 145 µM)
MIC50 (Haemophilus influenzae): 64 µg/mL (≈ 145 µM)
MIC90 (Haemophilus influenzae): 128 µg/mL (≈ 290 µM)
viability at 21 h, 128 µM [6]: 64%
viability at 21 h, 32 µM [7]: 81%

CO/N=C(\C(=O)N[C@@H]1C(=O)N2C(C(=O)O)=C(CSc3nc(=O)c(O)nn3C)CS[C@H]12)c1csc(N)n1 [CEFTRIAXONE]
MIC50 (Streptococcus pyogenes): < 0.06 µg/mL
MIC90 (Streptococcus pyogenes): < 0.06 µg/mL
MIC50 (Streptococcus pneumoniae): 0.12 µg/mL (≈ 0.216 µM)
MIC90 (Streptococcus pneumoniae): 2 µg/mL (≈ 3.61 µM)
MIC50 (Enterococcus): > 128 µg/mL
MIC90 (Enterococcus): > 128 µg/mL
MIC50 (Staphylococcus aureus [1]): > 128 µg/mL
MIC90 (Staphylococcus aureus [1]): > 128 µg/mL
MIC50 (Staphylococcus aureus [2]): 2 µg/mL (≈ 3.61 µM)
MIC90 (Staphylococcus aureus [2]): 2 µg/mL (≈ 3.61 µM)
MIC50 [3]: 8 µg/mL (≈ 14.4 µM)
MIC90 [3]: 32 µg/mL (≈ 57.7 µM)
MIC50 (Haemophilus influenzae): < 0.06 µg/mL
MIC90 (Haemophilus influenzae): 0.12 µg/mL (≈ 0.216 µM)

C[C@@H](O)[C@H]1C(=O)N2C(C(=O)O)=C(SCCNC=N)C[C@H]12 [IMIPENEM ANHYDROUS]
MIC50 (Streptococcus pyogenes): < 0.06 µg/mL
MIC90 (Streptococcus pyogenes): < 0.06 µg/mL
MIC50 (Streptococcus pneumoniae): 0.12 µg/mL (≈ 0.401 µM)
MIC90 (Streptococcus pneumoniae): 1 µg/mL (≈ 3.34 µM)
MIC50 (Enterococcus): 0.5 µg/mL (≈ 1.67 µM)
MIC90 (Enterococcus): > 128 µg/mL
MIC50 (Staphylococcus aureus [1]): 64 µg/mL (≈ 214 µM)
MIC90 (Staphylococcus aureus [1]): 128 µg/mL (≈ 428 µM)
MIC50 (Staphylococcus aureus [2]): < 0.06 µg/mL
MIC90 (Staphylococcus aureus [2]): < 0.06 µg/mL
MIC50 [3]: < 0.06 µg/mL
MIC90 [3]: 1 µg/mL (≈ 3.34 µM)
MIC50 (Haemophilus influenzae): < 0.06 µg/mL
MIC90 (Haemophilus influenzae): 0.12 µg/mL (≈ 0.401 µM)

C[C@@H](O)[C@H]1C(=O)N2C(C(=O)O)=C(S[C@@H]3CN[C@H](C(=O)N(C)C)C3)[C@H](C)[C@H]12 [MEROPENEM]
MIC50 (Streptococcus pyogenes): < 0.06 µg/mL
MIC90 (Streptococcus pyogenes): < 0.06 µg/mL
MIC50 (Streptococcus pneumoniae): < 0.06 µg/mL
MIC90 (Streptococcus pneumoniae): 2 µg/mL (≈ 5.22 µM)
MIC50 (Enterococcus): 2 µg/mL (≈ 5.22 µM)
MIC90 (Enterococcus): > 128 µg/mL
MIC50 (Staphylococcus aureus [1]): 32 µg/mL (≈ 83.4 µM)
MIC90 (Staphylococcus aureus [1]): 32 µg/mL (≈ 83.4 µM)
MIC50 (Staphylococcus aureus [2]): < 0.06 µg/mL
MIC90 (Staphylococcus aureus [2]): < 0.06 µg/mL
MIC50 [3]: < 0.12 µg/mL
MIC90 [3]: 64 µg/mL (≈ 167 µM)
MIC50 (Haemophilus influenzae): < 0.06 µg/mL
MIC90 (Haemophilus influenzae): < 0.06 µg/mL
